Measured values from ChEMBL document CHEMBL1133718, “Structure-activity relationships and binding mode of styrylquinolines as potent inhibitors of HIV-1 integrase and replication of HIV-1 in cell culture” (J Med Chem, 2000).

Key:
[1] = test system: Human immunodeficiency virus 1; assay: Inhibitory effect upon disintegration catalyzed by the (50-212) deletion mutant; format: functional
In short: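 Disintegration reaction run with 0.5 pmol D38U3 substrate and 2 pmol of the His-tagged F185K soluble HIV-1 integrase core domain (residues 50-212), expressed and purified recombinantly. Potency is reported as IC50.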

[2] = test system: Human immunodeficiency virus 1; assay: Antiviral activities against HIV-1 replication in CEM cells and its ability to lower the viral charge supernatants was reported; NR is not reached; format: functional, organism-based; conditions: CCRF-CEM
In short: (§1)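 CEM cells infected with cell-free HIV-1 ([…] clone, produced by transfecting P4 cells), in triplicate; virus removed 2 h post-infection, then DMSO-dissolved drug added in fresh medium at increasing concentrations. 72 h supernatants infected HeLa-CD4-βGal (P4) reporter cells for 24 h; lysates incubated with CPRG, absorbance at 570 nm. Some cases used p24 antigen ELISA.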

[3] = Toxic concentration, estimated by MTT transformation assay; format: ADME, organism-based, Human immunodeficiency virus 1; conditions: CEM cells; read-out: TC50 (the source's name)
In short: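 Cell viability by MTT: MTT solution (7.5 mg/mL, in phosphate buffer) added to infected, drug-treated CEM wells. Incubation 4 h at 37 °C under CO2, formazan dissolved in 10% SDS/10 mM HCl, absorbance read at 570 nm.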

[4] = target: T1, Human immunodeficiency virus type 1 integrase (Human immunodeficiency virus 1, UniProt Q7ZJM1); assay: Inhibitory activity against HIV-1 Integrase in 3'-end- processing
In short: (§2)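 3'-processing: 0.5 pmol U5A/U5B annealed duplex with 1 pmol purified recombinant full-length HIV-1 IN in 20 mM Tris pH 7.2, 30 mM NaCl, 10% glycerol, 10 mM DTT, 0.01% NP40, plus 10 mM MnCl2.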

[5] = target: T1, Human immunodeficiency virus type 1 integrase; assay: Inhibitory activity against HIV-1 Integrase in strand transfer (integration)
[6] = test system: Human immunodeficiency virus 1; assay: Antiviral activities against HIV-1 replication in CEM cells and its ability to lower the viral charge supernatants was reported; format: functional, organism-based; conditions: Human immunodeficiency virus 1, CCRF-CEM; in short: as §1
[7] = target: T1, Human immunodeficiency virus type 1 integrase; assay: Inhibitory activity against Integrase in 3'-end- processing; in short: as §2
[8] = target: T1, Human immunodeficiency virus type 1 integrase; assay: Inhibitory activity against Integrase in strand transfer (integration)
[9] = target: T1, Human immunodeficiency virus type 1 integrase; assay: Inhibitory activity against HIV-1 Integrase in 3'-end- processing with purified recombinant enzyme
[10] = target: T1, Human immunodeficiency virus type 1 integrase; assay: Inhibitory activity against HIV-1 Integrase in strand transfer (integration) with purified recombinant enzyme

T1 sequence (Q7ZJM1 whole entry): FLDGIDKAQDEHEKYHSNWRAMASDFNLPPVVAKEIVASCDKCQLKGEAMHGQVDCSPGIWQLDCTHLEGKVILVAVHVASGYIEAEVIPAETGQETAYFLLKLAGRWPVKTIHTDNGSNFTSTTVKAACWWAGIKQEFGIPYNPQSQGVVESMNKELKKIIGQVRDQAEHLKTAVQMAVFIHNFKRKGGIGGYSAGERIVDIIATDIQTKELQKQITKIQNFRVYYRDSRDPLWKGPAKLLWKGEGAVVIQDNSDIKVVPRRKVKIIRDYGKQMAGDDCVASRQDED

Row | IC50 [6] [µM] | IC50 [7] [µM] | IC50 [8] [µM] | SMILES | IC50 [1] [µM] | NR [2] | CC50 [3] [µM] | IC50 [4] [µM] | IC50 [5] [µM] | IC50 [9] [µM] | IC50 [10] [µM]
1 | 3 |  |  | COc1cc(/C=C/c2ccc3ccc(C(=O)O)c(O)c3n2)ccc1O |  |  | 95 | 2.8 | 3.7 |  | 
2 | 80 |  |  | O=C(O)c1ccc2ccc(/C=C/c3ccc(O)cc3O)nc2c1O |  |  | > 100 |  |  |  | 
3 | 95 |  |  | O=C(O)c1ccc2ccc(/C=C/c3ccc(O)cc3)nc2c1O |  |  | > 100 | 1.6 | 1.6 |  | 
4 |  | 2.3 | 1.5 | O=C(O)c1ccc2ccc(CCc3ccc(O)c(O)c3)nc2c1O |  | Not reached | 61 |  |  |  | 
5 | > 100 |  |  | Cc1ccc2ccc(C(=O)O)c(O)c2n1 |  |  | > 100 |  | > 100 |  | 
6 | 1.2 |  |  | O=C(O)c1ccc2ccc(/C=C/c3cc(O)c(O)c(O)c3)nc2c1O |  |  | 10 |  |  |  | 
7 | > 100 | 3.2 | 3.2 | O=C(O)c1ccc2ccc(/C=C/c3cc(O)cc(O)c3)nc2c1O |  |  | > 100 |  |  |  | 
8 | 9 |  |  | COc1cc(/C=C/c2ccc3ccc(C(=O)O)c(O)c3n2)cc(OC)c1O |  |  | > 100 | 4.9 | 4.5 |  | 
9 | 1.3 |  |  | O=C(O)c1ccc2ccc(/C=C/c3ccc(O)c(O)c3)nc2c1O |  |  | > 100 |  |  |  | 

The remaining lines, values behind:

Row | SMILES | IC50 [6] [µM] | IC50 [7] [µM] | IC50 [8] [µM] | IC50 [1] [µM] | NR [2] | CC50 [3] [µM] | IC50 [4] [µM] | IC50 [5] [µM] | IC50 [9] [µM] | IC50 [10] [µM]
10 | CC(=O)Nc1ccc(/C=C/c2ccc3ccc(C(=O)O)c(O)c3n2)cc1 |  |  |  | 1.7 | Not reached | 47 | 1.4 | 1.2 |  | 
11 | O=C(O)c1ccc2ccc(/C=C/c3cccnc3)nc2c1O | > 100 |  |  | 5.1 |  | > 100 | 4.1 | 11 |  | 
12 | O=C(O)c1ccc2ccc(/C=C/c3ccccc3)nc2c1O |  |  |  | 3.4 | Not reached | 31 | 5.3 | 2.1 |  | 
13 | O=C(O)c1ccc2ccc(/C=C/c3ccc([N+](=O)[O-])cc3)nc2c1O |  |  |  | 2.2 | Not reached | 43 | 1.2 | 1.7 |  | 
14 | COC(=O)c1ccc2ccc(/C=C/c3ccc(O)c(O)c3)nc2c1O |  | > 100 | > 100 |  | Not reached | 9.2 |  |  |  | 
15 | O=C(O)c1ccc2ccc(/C=C/c3cc(O)c(O)c(I)c3)nc2c1O | 6.8 | 4 | 4.9 |  |  | > 100 |  |  |  | 
16 | O=C(O)c1ccc2ccc(/C=C/c3ccsc3)nc2c1O |  |  |  | 0.8 | Not reached | 85 | 3.4 | 3 |  | 
17 | COc1cc(/C=C/c2ccc3ccc(C(=O)O)c(O)c3n2)cc(O)c1O | 12 | 0.7 | 1.7 |  |  | > 100 |  |  |  | 
18 | O=C(O)c1ccc2ccc(/C=C/c3cc(Br)c(O)c(Br)c3)nc2c1O |  |  |  |  |  |  | 1.3 | 1.2 |  | 
19 | Nc1ccc(/C=C/c2ccc3ccc(C(=O)O)c(O)c3n2)cc1 | 50 |  |  | 12 |  | 100 | 3.5 | 2.2 |  | 
20 | O=C(O)c1ccc2ccc(/C=C/c3ccco3)nc2c1O | > 100 |  |  | 1.4 |  | > 100 |  |  | 1.9 | 5.1
21 | COc1ccc(/C=C/c2ccc3ccc(C(=O)O)c(O)c3n2)cc1O | 54 |  |  |  |  | 95 | 0.9 | 3.3 |  | 
22 | Oc1ccc(/C=C/c2ccc3c(Cl)cc(Cl)c(O)c3n2)cc1O |  | > 100 | > 100 |  | Not reached | 17 |  |  |  | 
